# Screening results as filed in PubChem.
# This is a sample that favours compounds with a hit; in the whole collection about 3.1% have one here.
# KCNQ1 pot – potentiates or activates the human KCNQ1 potassium channel. P51787. CHO-K1 KCNQ1, thallium flux FluxOR fluorescence; hits give high values. B-score at 10 µM. hit rate 0.35% among 310,000;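 active = fluorescence ratio B-score, a plate-corrected score, at least three library SD, with initial intensity B-score within 5 SD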
#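 Material: CHO-K1 cells stably expressing KCNQ1. Medium: assay buffer for compound exposure, DMSO matched across wells. Reagent: K+/Tl+ depolarizing stimulus. Compound dosing: single-concentration screen. Times: 37 °C overnight plating, 90-min dark dye load, 20-min compound pretreatment. Technique: FluxOR Tl+ flux fluorescence.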
# KCNQ1 inh – inhibitors of human KCNQ1 potassium channel; P51787; CHO-K1 KCNQ1, FluxOR thallium flux fluorescence; hits give high values; B-score at 10 µM; hit rate 1.3% among 310,000; AID 2642;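 active = compounds whose thallium flux B-score, printed positive for inhibition, exceeds three library SD while starting fluorescence stays within three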;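 also: channel opened by potassium depolarization with thallium stimulus after 20 min compound exposure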
# KCNK9 block – human KCNK9 channel inhibition; Q9NPC2; HEK293 KCNK9, FluxOR thallium flux fluorescence; hits give low values; B-score at 10 µM; hit rate 1.2% among 310,000;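 active = ratio B-score over 3 SD below the library mean, with starting fluorescence within 5 SD of its mean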;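 also: negative B-score means less thallium flux so channel inhibition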
# KCNK3 block – human KCNK3 channel inhibition, primary screen; CHO-KCNK3 thallium flux, FluxOR fluorescence; hits give low values; B-score at 10 µM; hit rate 0.84% among 340,000; AID 602410;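 active = B-score under library mean minus 4 SD, starting fluorescence ratio at most library mean plus 5 SD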;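 also: more negative B-score means stronger inhibition of thallium flux through KCNK3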
# hERG protect – compounds protecting human hERG from proarrhythmic drug block; AID 1511; CHO-hERG, FluxOR thallium flux, dofetilide IC70 present; activation (rescue from dofetilide block), less the hit threshold, % at 10 µM; hit rate 0.51% among 310,000;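 active = activation above the mean of controls blocked by dofetilide plus 5 SD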;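 also: thallium influx through hERG after potassium depolarization seen as dye fluorescence rise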
# KCNK9 inh conf – confirmation of human KCNK9 potassium channel inhibitors; AID 492992; hit rate 43% among 4,900; shares compounds with KCNK9 block; inhibition, % at 10 µM; HEK293 KCNK9 cells, FluxOR thallium flux fluorescence;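 active = thallium signal inhibited by more than 5 SD of the compound-free buffer control wells, on both duplicate plates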;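 also: 0% = assay buffer control wells without compound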
# Kir21 sel – tests whether KCNK9 modulators also affect mouse Kir2.1; shares compounds with KCNK9 block; hit rate 4% among 4,900; AID 492993; inhibition, % at 10 µM; Kir2.1 cells, FluxOR thallium flux fluorescence;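 active = thallium signal drop more than 5 SD beyond the mean of the no-compound control wells, seen in both duplicate plates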;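 also: signal is fluorescence rise after thallium addition divided by baseline fluorescence; plate controls were assay buffer only for no effect and full block by chlorpromazine control for full effect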
# Target sequence (P35561 whole entry, looked up): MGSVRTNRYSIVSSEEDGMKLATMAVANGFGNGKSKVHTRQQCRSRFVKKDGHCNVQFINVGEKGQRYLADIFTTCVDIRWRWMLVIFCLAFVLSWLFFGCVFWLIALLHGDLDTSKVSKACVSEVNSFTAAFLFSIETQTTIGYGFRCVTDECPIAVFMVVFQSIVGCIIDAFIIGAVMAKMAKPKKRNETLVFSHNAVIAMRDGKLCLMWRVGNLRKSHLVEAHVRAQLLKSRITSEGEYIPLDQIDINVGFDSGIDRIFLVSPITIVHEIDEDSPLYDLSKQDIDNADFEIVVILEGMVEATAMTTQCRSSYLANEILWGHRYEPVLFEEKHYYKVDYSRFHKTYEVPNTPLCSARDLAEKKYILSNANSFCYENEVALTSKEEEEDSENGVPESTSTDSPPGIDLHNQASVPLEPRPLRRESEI
# HEK293 Tl ctr – non-induced cell nonspecific activity of KCNK9 modulators; shares compounds with KCNK9 block; non-induced KCNK9-HEK293, FluxOR thallium flux; inhibition, % at 10 µM; hit rate 40% among 4,900; AID 492997;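 active = thallium signal drop beyond 5 SD of the untreated control mean, on both duplicate plates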;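 also: plate controls were buffer only IC0 wells for no effect and SID17386958 at its maximal inhibitory level for full effect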
# * hit, by the source's call; i = inactive; nt = no result given.
SMILES,KCNQ1 pot,KCNQ1 inh,KCNK9 block,KCNK3 block,hERG protect,KCNK9 inh conf,Kir21 sel,HEK293 Tl ctr
O=C(O)c1ccccc1C(=O)N1N=C(c2ccccc2)CC1c1ccccc1O (configuration not stated),i,i,-8.3*,i,-10,42%*,i,i
COc1ccccc1NC(=O)Nc1cccnc1,i,i,i,i,-6,nt,nt,nt
O=c1nc(N2CCCC2)nc(N2CCCC2)[nH]1,i,i,i,i,-5,nt,nt,nt
COCc1[nH][nH]c(=O)c1/C=N/N1CCOCC1,i,i,i,i,-13,nt,nt,nt
CCSCC1COC(c2cccn2Cc2ccc(C)cc2)=N1 (configuration not stated),i,i,i,i,-14,i,i,26%*
CS(=O)(=O)N1CCC(C(=O)NCc2ccc(Cl)cc2)CC1,i,i,i,i,-8,nt,nt,nt
O=C(NN1CCOCC1)c1ccc(Cl)s1,i,i,i,i,-6,nt,nt,nt
O=C(NN1C(=O)C2C(c3ccccc3)C=CC(c3ccccc3)C2C1=O)c1cccc(Br)c1 (configuration not stated),i,i,-12*,i,11*,62%*,i,37%*
CNC(=S)N(CCc1c(C)[nH]c2ccc(Cl)cc12)Cc1cccs1,i,i,i,nt,-15,nt,nt,nt
CC(C)COc1ccc(C(=O)Nc2scc(-c3ccc(Cl)cc3Cl)c2C(N)=O)cc1,i,i,i,i,-12,i,i,i
O=C(c1cccc(C(F)(F)F)c1)C1CCCN(Cc2cccc(OCCO)c2)C1 (configuration not stated),i,i,i,i,-4,nt,nt,nt
C=CCN1CN=C(NS(=O)(=O)c2ccc(NC(C)=O)cc2)NC1,i,i,-10*,i,-7,i,i,i
Cc1ccc(C(O)(COC(=O)C(C)C)COC(=O)C(C)C)c(O)c1,i,i,i,i,-7,nt,nt,nt
O=C(CSc1ccc(F)cc1)Nc1ccc(C2SCCS2)cc1,i,i,i,i,-5,nt,nt,nt
O=C(CSc1nncs1)N1c2ccccc2Sc2ccccc21,i,i,i,i,-5,nt,nt,nt
COc1ccc(S(=O)(=O)Nc2cccc(S(=O)(=O)N3CCCCCC3)c2)cc1,i,i,-8.2*,i,-15,42%*,i,28%*
O=C(NNC(=O)c1cccnc1)Nc1ccc([N+](=O)[O-])cc1,i,i,i,i,-8,nt,nt,nt
O=C(CCC1CCCNC1)c1ccccc1 (configuration not stated),i,i,i,nt,-6,nt,nt,nt
COc1ccccc1-n1c(SCc2cc(=O)oc3cc(O)ccc23)nc2ccccc2c1=O,i,i,-8.3*,i,-6,32%*,i,i
C1CCC(c2nn3c(-c4n[nH]c5c4CCC5)nnc3s2)CC1,i,i,i,i,-15,nt,nt,nt
CCN1/C(=C/c2sc(-c3ccccc3C)c[n+]2C)Sc2ccccc21,i,11*,-13*,-10*,-52,69%*,64%*,28%*
CC(C)C(C)NC(=O)CN1C(=O)NC2(CCc3ccccc32)C1=O (configuration not stated),i,i,i,i,-8,nt,nt,nt
O=C(O)Cc1sc(N/N=C\c2ccncc2)nc1-c1ccccc1,i,i,-11*,i,-6,25%*,i,i
O=C(NNS(=O)(=O)c1ccc(C(F)(F)F)cc1)c1cnn(-c2ccccc2)c1C(F)(F)F,i,i,i,i,-14,nt,nt,nt
CCC(c1nnnn1Cc1ccco1)N1CCN(c2cc(Cl)ccc2C)CC1 (configuration not stated),i,i,-11*,i,-6,54%*,i,42%*
SMILES,KCNQ1 pot,KCNQ1 inh,KCNK9 block,KCNK3 block,hERG protect,KCNK9 inh conf,Kir21 sel,HEK293 Tl ctr
CC(C)N(C(=O)COC(=O)CCC(=O)c1cccs1)c1ccccc1,nt,nt,nt,i,nt,nt,nt,nt
Cc1cc(C)n(-c2nc3ccccc3nc2N2CCN(C(=O)c3ccccc3)CC2)n1,i,i,i,i,-8,i,i,i
O=C(Nc1ccc(F)cc1F)c1sccc1SCc1cccc(C(F)(F)F)c1,i,8*,-12*,i,-14,68%*,42%*,50%*
Cc1c(N=N/C(C(=O)Nc2ccccc2)=C(/O)c2ccccc2)c(=O)n(-c2ccccc2)n1C,i,9*,-9.1*,i,-18,i,i,46%*
CC1(C)CC(NC(=O)C(Cl)(Cl)Cl)CC(C)(C)N1,i,i,i,i,-3,nt,nt,nt
Cc1ccccc1-n1nc(CSc2nc3ccccc3[nH]2)c(-c2ccccc2)c1N,i,i,i,i,-18,nt,nt,nt
COc1ccccc1-n1c(SCC(=O)N2CCOCC2)nc2ccccc2c1=O,i,i,i,i,-6,nt,nt,nt
CC(C)CC1Nc2ncnc(N3CCCCC3)c2N(Cc2ccccc2)C1=O (configuration not stated),i,i,-9.1*,i,-9,39%*,i,38%*
COc1cc(-c2c(C#N)c(N)nc(SCc3ccncc3)c2C#N)cc(OC)c1OC,i,i,-10*,i,-16,i,i,27%*
CCN(C(=O)COc1cc(=O)n(C)c2ccccc12)c1cccc(Cl)c1,i,i,i,i,-10,i,i,i
CCC(C)(C(=O)NC1CCCCC1)N(Cc1cccs1)C(=O)c1ccc(=O)[nH]c1 (configuration not stated),i,i,i,i,-8,nt,nt,nt
CCOC(=O)c1oc2ccccc2c1NC(=O)c1ccccc1OC,i,i,-8.9*,i,-16,34%*,i,i
Cn1cc(/C=N/n2cnc3scc(-c4ccccc4)c3c2=O)c2ccccc21,i,i,i,i,-10,i,i,i
CC(C)N(C(=O)CSc1nnc(-c2ccc3c(c2)OCO3)n1C)C(C)C,i,i,i,i,-13,nt,nt,nt
COc1ccc(/C=N\N2CCN(Cc3ccccc3Cl)CC2)cc1,i,i,i,i,-9,nt,nt,nt
COc1ccc(-n2nc(C(=O)c3cccs3)cc(-c3nc4ccccc4[nH]3)c2=N)cc1,i,i,i,i,-11,nt,nt,nt
Cc1ccnc(NC(=O)C23CC4CC(CC(C4)C2)C3)c1,i,i,i,i,-3,i,i,i
